# Data taken from ChEMBL document CHEMBL1123418, “N-imidazolylchroman-4-ones, N-imidazolyl-1-tetralones, and their alcohols as hypolipemic agents raising high-density lipoproteins” (1986).
# Several values for one entry are separate records, joined by “and”; a condition that tells them apart may be missing. Equal values may be shown once.
# Test system: Rattus norvegicus
# Experiment: Percent increase in liver weight in rats when a 50 mg/Kg dose was administered
# Format: functional
# Conditions: not given
row,Structure (SMILES),Change [%]
1,OC1c2cc(Cl)ccc2OCC1n1ccnc1 (stereo in doubt; 40),24
2,O=C1c2cc(Cl)ccc2OCC1n1ccnc1 (configuration not stated),34

# Test system: Rattus norvegicus
# Experiment: Percent increase in liver weight in rats when administered perorally
# Format: functional
# Conditions: not given
row,Structure (SMILES),Change [%]
1,O=C1c2cc(O)cc(Br)c2OCC1n1ccnc1 (configuration not stated),-1
2,COc1ccc2c(c1)OC(C)C(n1ccnc1)C2=O (configuration not stated),2
3,CC1Cc2ccccc2C(=O)C1n1ccnc1 (configuration not stated),26
4,CC(C)(C)c1cc2c(cc1O)OCC(n1ccnc1)C2=O (configuration not stated),11
5,CCCc1cc2c(cc1O)OC(C)C(n1ccnc1)C2=O (configuration not stated),8
6,CCCC1Oc2ccccc2C(=O)C1n1ccnc1 (configuration not stated),20
7,CC1Oc2ccccc2C(=O)C1n1ccnc1 (configuration not stated),15
8,COC1c2cc(Cl)ccc2OCC1n1ccnc1 (racemic),15
9,OC1c2cc(Cl)ccc2OCC1n1ccnc1 (trans isomer),20
10,OC1c2cc(Cl)ccc2OCC1n1ccnc1 (stereo in doubt; 40),24
11,O=C1c2cc(Cl)ccc2OCC1n1ccnc1 (configuration not stated),28

# Test system: Rattus norvegicus
# Experiment: Compound was tested for Enzyme induction effect in male rats treated for 5 days at dose 50 mg/kg aminopyrine N-demethylase activity (per g) of liver
# Format: functional
# Conditions: not given
# Method in brief: (§1)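 Male OFA-ICO SD rats were dosed orally for 5 days, with test compounds at 50 mg/kg/day and sodium phenobarbital at 75 mg/kg/day. Liver was homogenized in 1.15% KCl-0.01 M phosphate, pH 7.5. Microsomes were spun from the 9000g supernatant at 105000g and assayed for protein, cytochrome P-450, aniline p-hydroxylation (µmol p-aminophenol/20 min) and aminopyrine N-demethylation (µmol HCHO/5 min). Liver/body weight was also recorded. Mean ± SEM of four rats; Dunnett's test.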
row,Structure (SMILES),Activity
1,O=C1c2cc(Cl)ccc2OCC1n1ccnc1 (configuration not stated),2.98

# Test system: Rattus norvegicus
# Experiment: Compound was tested for Enzyme induction effect in male rats treated for 5 days at dose 50 mg/kg aniline p-hydroxylase activity(per g) of liver
# Format: functional
# Conditions: not given
# Method in brief: as §1
row,Structure (SMILES),Activity
1,O=C1c2cc(Cl)ccc2OCC1n1ccnc1 (configuration not stated),0.93

# Test system: Rattus norvegicus
# Experiment: Compound was tested for Enzyme induction effect in male rats treated for 5 days at dose 50 mg/kg concentration of cytochrome […]( mmol/mg) of protein
# Format: functional
# Conditions: not given
# Method in brief: as §1
row,Structure (SMILES),Activity
1,O=C1c2cc(Cl)ccc2OCC1n1ccnc1 (configuration not stated),2.46

# Test system: Rattus norvegicus
# Experiment: Compound was tested for Hepatic peroxisomal proliferation effect in male rats treated for 7 days at dose 50 mg/kg carnitine acetyl transferase activity(per mg) of protein
# Format: functional
# Conditions: not given
# Method in brief: (§2)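 Male OFA-ICO SD rats received oral doses of 50 mg/kg/day for 1 week. Liver was homogenized in 0.25 M sucrose-0.01 M phosphate-0.1% ethanol, pH 7, then diluted in incubation buffer with 0.1% Triton X-100 and centrifuged. Supernatants were assayed for catalase (K, sec⁻¹), carnitine acetyltransferase (nmol CoASH/min) and cyanide-insensitive palmitoyl-CoA oxidation (nmol NAD⁺ reduced/min). Mean ± SEM of three rats; Dunnett's test.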
row,Structure (SMILES),Activity
1,O=C1c2cc(Cl)ccc2OCC1n1ccnc1 (configuration not stated),2.9

# Test system: Rattus norvegicus
# Experiment: Compound was tested for Hepatic peroxisomal proliferation effect in male rats treated for 7 days at dose 50 mg/kg catalase activity (per mg) of protein
# Format: functional
# Conditions: not given
# Method in brief: as §2
row,Structure (SMILES),Activity
1,O=C1c2cc(Cl)ccc2OCC1n1ccnc1 (configuration not stated),42.1

# Test system: Rattus norvegicus
# Experiment: Compound was tested for Hepatic peroxisomal proliferation effect in male rats treated for 7 days at dose 50 mg/kg palmitoyl-CoA oxidation activity(per mg) of protein
# Format: functional
# Conditions: not given
# Method in brief: as §2
row,Structure (SMILES),Activity
1,O=C1c2cc(Cl)ccc2OCC1n1ccnc1 (configuration not stated),4.1

# Test system: Rattus norvegicus
# Experiment: Percent change in total cholesterol concentration in serum from hypercholesterolemic rats at dose 25 mg/kg (po)
# Format: functional
# Conditions: not given
# Method in brief: (§3)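 Rats were fed 1.5% cholesterol/0.5% cholic acid diet for 7 days, with compounds given by gavage over the last 4 days as a 0.5% Methocel suspension (0.5 mL/100 g). Rats were fasted overnight, killed on day 8 and bled under light CO₂ anesthesia. HDL was isolated by heparin-MnCl₂ precipitation (8000 rpm, 15 min, 4 °C). Total and HDL cholesterol were measured enzymatically-colorimetrically; % change vs control.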
row,Structure (SMILES),Change [%]
1,CCCc1cc2c(cc1O)OC(C)C(n1ccnc1)C2=O (configuration not stated),-15

# Test system: Rattus norvegicus
# Experiment: Percent change in total cholesterol concentration in serum from hypercholesterolemic rats at dose 45 mg/kg (po)
# Format: functional
# Conditions: not given
row,Structure (SMILES),Change [%]
1,CCCC1Oc2ccccc2C(=O)C1n1ccnc1 (configuration not stated),-4

# Test system: Rattus norvegicus
# Experiment: Percent change in total cholesterol concentration in serum from hypercholesterolemic rats at dose 50 mg/kg (po)
# Format: functional
# Conditions: not given
row,Structure (SMILES),Change [%]
1,O=C1c2cc(O)cc(Br)c2OCC1n1ccnc1 (configuration not stated),2
2,COc1ccc2c(c1)OC(C)C(n1ccnc1)C2=O (configuration not stated),11
3,CC1Cc2ccccc2C(=O)C1n1ccnc1 (configuration not stated),-54
4,CC(C)(C)c1cc2c(cc1O)OCC(n1ccnc1)C2=O (configuration not stated),-55
5,CC1Oc2ccccc2C(=O)C1n1ccnc1 (configuration not stated),-67
6,COC1c2cc(Cl)ccc2OCC1n1ccnc1 (racemic),8

# Same assay, conditions: 50 mg/kg
row,Structure (SMILES),Change
1,OC1c2cc(Cl)ccc2OCC1n1ccnc1 (trans isomer),-14%
2,OC1c2cc(Cl)ccc2OCC1n1ccnc1 (stereo in doubt; 40),-42% and -19%

# Test system: Rattus norvegicus
# Experiment: Compound was tested for Enzyme induction effect in male rats treated for 5 days at dose 50 mg/kg concentration of microsomal proteins (mg/g) of liver
# Format: functional, organism-based
# Set-up: dose 50 mg/kg
# Conditions: not given
# Method in brief: as §1
row,Structure (SMILES),Concentration
1,O=C1c2cc(Cl)ccc2OCC1n1ccnc1 (configuration not stated),42.5

# Test system: Rattus norvegicus
# Experiment: Compound was tested for Hepatic peroxisomal proliferation effect in male rats treated for 7 days at dose 50 mg/kg concentration of hepatic proteins(mg/g) in liver
# Format: functional, organism-based
# Set-up: dose 50 mg/kg
# Conditions: not given
row,Structure (SMILES),Concentration
1,O=C1c2cc(Cl)ccc2OCC1n1ccnc1 (configuration not stated),216

# Test system: Rattus norvegicus
# Experiment: Percent change in high density lipoproteins cholesterol concentration in serum from hypercholesterolemic rats at dose 25 mg/kg (po)
# Format: functional
# Conditions: not given
# Method in brief: as §3
row,Structure (SMILES),Change [%]
1,CCCc1cc2c(cc1O)OC(C)C(n1ccnc1)C2=O (configuration not stated),28

# Test system: Rattus norvegicus
# Experiment: Percent change in high density lipoproteins cholesterol concentration in serum from hypercholesterolemic rats at dose 45 mg/kg (po)
# Format: functional
# Conditions: not given
# Method in brief: as §3
row,Structure (SMILES),Change [%]
1,CCCC1Oc2ccccc2C(=O)C1n1ccnc1 (configuration not stated),53

# Test system: Rattus norvegicus
# Experiment: Percent change in high density lipoproteins cholesterol concentration in serum from hypercholesterolemic rats at dose 50 mg/kg (po)
# Format: functional
# Conditions: not given
# Method in brief: as §3
row,Structure (SMILES),Change [%]
1,O=C1c2cc(O)cc(Br)c2OCC1n1ccnc1 (configuration not stated),1
2,COc1ccc2c(c1)OC(C)C(n1ccnc1)C2=O (configuration not stated),5
3,CC1Cc2ccccc2C(=O)C1n1ccnc1 (configuration not stated),102
4,CC(C)(C)c1cc2c(cc1O)OCC(n1ccnc1)C2=O (configuration not stated),97
5,CC1Oc2ccccc2C(=O)C1n1ccnc1 (configuration not stated),115
6,COC1c2cc(Cl)ccc2OCC1n1ccnc1 (racemic),-7

# Same assay, conditions: 50 mg/kg
row,Structure (SMILES),Change [%]
1,OC1c2cc(Cl)ccc2OCC1n1ccnc1 (trans isomer),83

# Species on record: Rattus norvegicus
# Experiment: Compound was tested in vitro for inhibition of Cholesterol biosynthesis in rat liver slices, % inhibition of [14C]acetate incorporation in neutral lipids at 2 e10-4 concentration
# Format: functional
# Conditions: not given
# Method in brief: (§4)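 Liver slices (250 mg) from fed male rats were incubated in Krebs-Ringer bicarbonate, pH 7.4, with 4 mM [2-¹⁴C]acetate under 95% O₂-5% CO₂. Compounds were tested at a final 2 × 10⁻⁴ M, or 5 × 10⁻⁵ M for one compound. ¹⁴C incorporation into cholesterol and into petroleum-ether-soluble nonsaponifiable neutral lipids gave % inhibition; mean of four determinations.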
row,Structure (SMILES),Inhibition [%]
1,OC1c2cc(Cl)ccc2OCC1n1ccnc1 (stereo in doubt; 40),0
2,O=C1c2cc(Cl)ccc2OCC1n1ccnc1 (configuration not stated),0

# Species on record: Rattus norvegicus
# Experiment: Compound was tested in vitro for inhibition of Cholesterol biosynthesis in rat liver slices, % inhibition of [14C]-acetate incorporation in cholesterol at 2 e10-4 concentration
# Format: functional
# Conditions: not given
# Method in brief: as §4
row,Structure (SMILES),Inhibition [%]
1,OC1c2cc(Cl)ccc2OCC1n1ccnc1 (stereo in doubt; 40),0
2,O=C1c2cc(Cl)ccc2OCC1n1ccnc1 (configuration not stated),0

# Test system: not listed separately
# Experiment: Compound was tested for Enzyme induction effect in male rats treated for 5 days at dose 50 mg/kg; ratio of % liver weight to % body weight
# Format: functional
# Conditions: not given
# Method in brief: as §1
row,Structure (SMILES),Ratio [%]
1,O=C1c2cc(Cl)ccc2OCC1n1ccnc1 (configuration not stated),4.4

# Test system: not listed separately
# Experiment: Compound was tested for Hepatic peroxisomal proliferation effect in male rats treated for 7 days at dose 50 mg/kg ratio of % liver weight to % body weight
# Format: functional
# Conditions: not given
row,Structure (SMILES),Ratio [%]
1,O=C1c2cc(Cl)ccc2OCC1n1ccnc1 (configuration not stated),4.36

# Test system: not listed separately
# Experiment: Percent change in high density lipoprotein cholesterol
# Conditions: not given
row,Structure (SMILES),Percent change in HDL cholesterol
1,OC1c2cc(Cl)ccc2OCC1n1ccnc1 (stereo in doubt; 40),123
2,O=C1c2cc(Cl)ccc2OCC1n1ccnc1 (configuration not stated),153

# Test system: Rattus norvegicus
# Experiment: Percent change in triglyceride concentration in serum from normocholesterolemic rats at dose 50 mg/kg (po)
# Conditions: not given
row,Structure (SMILES),Change [%]
1,OC1c2cc(Cl)ccc2OCC1n1ccnc1 (stereo in doubt; 40),-36
2,O=C1c2cc(Cl)ccc2OCC1n1ccnc1 (configuration not stated),-46

# Test system: Rattus norvegicus
# Experiment: Percent change in low density lipoproteins cholesterol concentration in serum from normocholesterolemic rats at dose 50 mg/kg (po)
# Conditions: not given
row,Structure (SMILES),Change [%]
1,OC1c2cc(Cl)ccc2OCC1n1ccnc1 (stereo in doubt; 40),-50
2,O=C1c2cc(Cl)ccc2OCC1n1ccnc1 (configuration not stated),-53
